Screens deposited in PubChem BioAssay by several laboratories.
CHOP inh: inhibitors of CHOP promoter induction, primary screen, cell-based, unfolded protein response, luciferase reporter; CHO-K1 CHOP-promoter luciferase, tunicamycin-induced, 15-18 h; inhibition, % at 10 µM; actives 3.8% (n = 220,000); AID 2732, 2010;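 active means compounds that reduced the stress-induced luciferase reporter signal by more than about 70% of percent inhibition, limit read from the data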
FXN GAA850 act: FXN promoter activators, primary screen, cell-based, luciferase luminescence, HEK293 lucGAA850. actives 0.56% (n = 360,000). HEK293 lucGAA850 FXN promoter luciferase reporter, 24 h; percent of 10 µM SAHA response. activation, % at 6 µM;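 active means activation above the average of all compounds screened plus 3 SD, cutoff fixed separately per campaign, cut at about 7.5% in these data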
XBP1 UPR activ: activators of adaptive XBP1 UPR arm, primary screen, cell-based, CHO-XBP1 luciferase reporter, luminescence, uHTS. IRE1-XBP1 UPR activation; percent of tunicamycin response, DMSO as zero. activation, % at 20 µM. actives 0.33% (n = 330,000). AID 463104, 2010;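 active means versus positive control, 20 µM dose yields 30% or more activation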
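Material: CHO cell line with stable XBP1 luciferase reporter; schedule: 16-18 h cell attachment at 37 °C, then 6 h compound exposure; signal: glow luminescence from Steady-Glo reagent; medium: serum-containing F12 medium, 10% FBS; benchmarks: tunicamycin 10 µg/mL and vehicle-only wells; read-out: percent activation relative to tunicamycin reference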
CHOP UPR activ: activators of apoptotic CHOP UPR arm, primary screen, cell-based, CHO-CHOP luciferase reporter, luminescence, uHTS | activation, % at 10 µM | UPR activation; percent of tunicamycin response over DMSO baseline | AID 449763, 2010 | actives 0.34% (n = 330,000);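 active means at 10 µM dose, activation of 40% or more, normalized to positive control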
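Test system: CHO-CHOP cells, stable luciferase reporter of PERK-eIF2a-CHOP signalling | Quantity: 500 CHO-CHOP cells per well | Buffer or medium: F12 plus 10% serum | Compound dosing: 10 µM single point, 0.5% DMSO | Schedule: 6 h compound treatment, 37 °C | Signal: Luciferase luminescence | Control set: Tunicamycin high control, DMSO low control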
Large screens that a line does not name were inactive. The sample as a whole holds a higher share of hits than the screen did.

Cc1cc(C)n(-c2nc3c(c(=O)[nH]c(=O)n3C)n2CC(O)COc2ccccc2)n1 (centres undefined)	none
CC(C)C1N(C(=O)N(C)C)CCN1S(=O)(=O)c1ccccc1 (centres undefined)	none (no result: CHOP inh)
COc1cccc(S(=O)(=O)NCc2ccc(C(=O)Nc3ccc(Cl)cc3)cc2)c1	none
c1ccc(CN2CCN(C(c3ccccc3)c3ccccc3)CC2)cc1	none (no result: CHOP inh)
O=C(Nc1ccc2c(c1)OCO2)N1CCN(c2ccc(F)cc2)CC1	CHOP inh 78
O=C(Nc1ccccc1C(=O)Nc1nnc(C(F)(F)F)s1)c1ccccc1	CHOP inh 88
COC(=O)c1ccccc1NC(=O)CCCn1nc([N+](=O)[O-])cc1C	none
COc1ccc(Nc2nc(N)c([N+](=O)[O-])c(NCCO)n2)cc1	none
O=C(CNS(=O)(=O)c1cccc(Cl)c1)OCc1csc(-c2ccccc2)n1	CHOP inh 89.8
COc1ccc(-c2coc3c(C(=O)NCc4ccc(OC)c(OC)c4)cccc23)c(C)c1	none (no result: CHOP inh, XBP1 UPR activ, CHOP UPR activ)
Cn1cc(C(c2ccccn2)c2cn(C)c3ccccc23)c2ccccc21	CHOP inh 78
CCOc1ccc(CN(C)C(=O)c2cccc(S(=O)(=O)Nc3ccccc3OC)c2)cc1OC	none (no result: CHOP inh, XBP1 UPR activ, CHOP UPR activ)
CCOC(=O)c1c(NC(N)=O)sc(C)c1C	none
CCc1ccc2c(c1)C1(NN=C(c3ccc(C)cc3)S1)C(=O)N2 (centres undefined)	CHOP inh 88
CNC(=S)N=Nc1c(O)[nH]c2ccc(C(C)C)cc12	CHOP inh 92.8 (no result: XBP1 UPR activ, CHOP UPR activ)
Clc1ccccc1COc1ccc(/C=N/n2cnnc2)cc1	none
O=C(COc1ccc(/C=N/NC(=O)c2ccccc2O)cc1)Nc1ccc([N+](=O)[O-])cc1	CHOP inh 90.5
N#C/C(=C\c1ccc(O)c(O)c1)C(=O)NCCc1ccccc1	CHOP UPR activ 223
COc1cccc(-c2cc(-c3cccnc3)nc(N)c2C#N)c1	none
CN(c1ccc(O)cc1)c1nc(-c2ccccc2)cs1	CHOP inh 89.7 (no result: XBP1 UPR activ, CHOP UPR activ)
COc1ccc2c(c1OC)C(=O)OC2Nc1nc(-c2cc3cc(Br)ccc3oc2=O)cs1 (centres undefined)	CHOP inh 71
CCN(CC)CC(O)Cn1c2ccccc2c2ccccc21 (centres undefined)	none
O=c1[nH]c2ccccc2n1CCC1CCCCC1	CHOP inh 86.4
NC(=O)CC(NC(=O)Cc1ccc(Br)cc1)c1ccc(N2CCN(c3ccc(F)cc3)CC2)c([N+](=O)[O-])c1 (centres undefined)	CHOP inh 85.2
O=c1oc2ccccc2cc1-c1nc2c(s1)CCc1ccccc1-2	none
Cc1cc(C(=O)OC(C(=O)Nc2cccc(C(F)(F)F)c2)c2ccccc2)c(C)o1 (centres undefined)	CHOP inh 83
COc1ccc(C(=O)N(Cc2ccco2)Cc2cccs2)c(O)c1	none
COc1cccc(C2C3=C(N=c4s/c(=C\c5ccccc5O)c(=O)n42)c2ccccc2CC3)c1OC (centres undefined)	XBP1 UPR activ 52, CHOP UPR activ 105 (no result: FXN GAA850 act)
Cc1ccc(NC(=O)c2ncn(CCCNCC3CCCCC3)n2)cc1C	none (no result: CHOP inh, XBP1 UPR activ, CHOP UPR activ)
Cc1[nH]n(-c2ccc(Br)cc2)c(=O)c1C=Nc1ccc(S(=O)(=O)Nc2nccs2)cc1	CHOP inh 91
CN(C)CCN(C(=O)/C=C/c1cccs1)c1nc2c(F)cc(F)cc2s1	CHOP inh 106.2
Cc1nc(N2CCCCC2C)c2c(C)c(C(=O)Nc3cccc(C(F)(F)F)c3)sc2n1 (centres undefined)	CHOP inh 79.6
COc1ccc(-c2cc3nc(C)cc(N4CCN(C(=O)c5ccco5)CC4)n3n2)cc1	none (no result: CHOP inh, XBP1 UPR activ, CHOP UPR activ)
Fc1ccc(Nc2nc(-c3ccncc3)nc3ccccc23)cc1	CHOP inh 90
O=C(COC(=O)C1=COCCO1)Nc1ccccc1	none
COc1ccccc1N1CCN(c2ccc3c(c2)S(=O)(=O)c2cccc(C(=O)NCc4cccc(F)c4)c2C3=O)CC1	none (no result: CHOP inh, XBP1 UPR activ, CHOP UPR activ)
Cc1cccc(C)c1NC(=O)c1csc([C@@H]2O[C@H](CO)[C@H](O)[C@H](O)[C@H]2O)n1	none (no result: CHOP inh, XBP1 UPR activ, CHOP UPR activ)
Cc1ccc(C(C)C)c(OCC(=O)N/N=C/c2cccn2C)c1	CHOP inh 96
COC(=O)c1ccc2c(=O)n(Cc3ccc(C(=O)NC4CCCC4)cc3)c(=S)[nH]c2c1	CHOP inh 85.4
CC1CN(c2nc(-c3ccccc3)nc3ccccc23)CC(C)O1 (centres undefined)	CHOP inh 82
Nc1ccc(OC(=O)Nc2ccc(O)cc2)cc1	CHOP inh 82
CC(C)CCn1c(-c2nonc2N)nc2ccccc21	none
CCOC(=O)C(=Cc1ccc(-c2ccsc2C(=O)OC)o1)C(=O)OCC	none
C[C@H]1CN([C@@H](C)CO)C(=O)c2cc(Br)cnc2O[C@H]1CN(C)C(=O)Cc1ccccn1	none (no result: CHOP inh, XBP1 UPR activ, CHOP UPR activ)
CCOC(=O)C1=C(Cn2cnc3ccccc32)NC(=O)NC1c1cc(C)ccc1C (centres undefined)	CHOP inh 88.7
COc1ccc(NC(=O)c2cc(C3CCCCN3C(=O)c3ccc4c(c3)CCO4)on2)c(C)c1 (centres undefined)	none (no result: CHOP inh, XBP1 UPR activ, CHOP UPR activ)
O=C(N[C@@H](Cc1ccccc1)C(=O)CCl)OCc1ccccc1	CHOP UPR activ 158
COC(=O)c1cc2occc2n1Cc1ccc(Cl)cc1	CHOP inh 87
O=c1[nH]c(=O)n(Cc2ccco2)c2c1C(C(F)(F)F)(C(F)(F)F)N=C(C1CCCCC1)N2	none
CC(C)Oc1ccc(C(=O)Nc2ccc(Cl)c(S(=O)(=O)Nc3ccc(Cl)cc3)c2)cc1	CHOP inh 70.8
O=C/C(=C\Nc1ccc(Cl)cn1)c1nc2cc(Cl)ccc2o1	CHOP inh 75
COc1cccc(OCc2ccc(Cn3nc(NC(=O)NCCc4ccc(OC)c(OC)c4)c4ccccc43)cc2)c1	none (no result: CHOP inh, XBP1 UPR activ, CHOP UPR activ)
CCOc1ccc(-c2[nH]ncc2Oc2ccccc2OC)c(O)c1	CHOP inh 82
CN(c1ccccc1)c1ccc(/C=C(/CCC(=O)O)c2nc3ccccc3s2)cc1[N+](=O)[O-]	none (no result: CHOP inh, XBP1 UPR activ, CHOP UPR activ)
CCN1CCN(Cc2ccc(NC(=O)c3ccc(C)c(NC(=O)c4nccnc4N)c3)cc2C(F)(F)F)CC1	CHOP inh 79
OCCN1CCN(C2Cc3cc(Cl)ccc3Sc3ccc(Cl)cc32)CC1 (centres undefined) (tested in a mixture with another compound)	CHOP inh 75
O=C(CCCCCn1c(=S)[nH]c2cc3c(cc2c1=O)OCO3)N1CCN(Cc2ccccc2)CC1	none
COc1ccc(C(=O)Sc2ccc(C)cc2)cc1OC	none
O=C(Nc1ccc2nc(-c3ccccc3)[nH]c2c1)c1ccco1	none
CCOC(=O)[C@H]1[C@H]2COc3ccc(Br)cc3[C@@H]2N2C(=O)c3ccc(C)cc3NC(=O)[C@@]12C	none (no result: CHOP inh)
